{"source": "PubChem BioAssay", "note": "Calls of active or inactive are those of the source.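 Rule for the calls, unless noted: active = current rise at least 3 SD above the untreated control mean in each of two repeat wells; inactive = the rest.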"}
{"molecular_target": "Potassium voltage-gated channel subfamily KQT member 2 (Rattus norvegicus) (UniProt O88943)", "sequence (O88943 whole entry, looked up)": "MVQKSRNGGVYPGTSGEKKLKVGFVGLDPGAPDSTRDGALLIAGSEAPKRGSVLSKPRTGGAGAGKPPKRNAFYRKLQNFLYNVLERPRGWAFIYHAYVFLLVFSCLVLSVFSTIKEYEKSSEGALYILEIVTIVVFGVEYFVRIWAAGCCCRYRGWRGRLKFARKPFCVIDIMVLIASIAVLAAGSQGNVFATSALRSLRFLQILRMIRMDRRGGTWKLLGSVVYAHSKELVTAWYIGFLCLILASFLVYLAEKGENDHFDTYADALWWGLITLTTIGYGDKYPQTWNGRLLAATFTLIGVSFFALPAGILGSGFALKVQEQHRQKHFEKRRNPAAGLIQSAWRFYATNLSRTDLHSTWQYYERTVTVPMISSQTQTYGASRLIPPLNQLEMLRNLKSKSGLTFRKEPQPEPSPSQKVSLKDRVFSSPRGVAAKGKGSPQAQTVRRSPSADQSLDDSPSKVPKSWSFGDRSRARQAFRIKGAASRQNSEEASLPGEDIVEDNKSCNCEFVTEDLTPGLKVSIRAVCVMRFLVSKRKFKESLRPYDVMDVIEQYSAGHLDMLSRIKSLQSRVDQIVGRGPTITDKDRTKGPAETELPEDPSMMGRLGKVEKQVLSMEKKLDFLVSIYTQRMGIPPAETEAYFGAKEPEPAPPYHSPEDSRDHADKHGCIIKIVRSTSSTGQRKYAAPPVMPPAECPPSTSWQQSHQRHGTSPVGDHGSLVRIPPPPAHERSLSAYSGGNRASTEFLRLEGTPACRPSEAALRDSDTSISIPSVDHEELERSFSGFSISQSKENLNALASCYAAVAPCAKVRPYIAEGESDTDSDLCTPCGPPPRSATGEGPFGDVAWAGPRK", "experiment": "rat KCNQ2 channel potentiation, selectivity assay for KCNQ1 potentiator project, KCNQ2-CHO-K1 cells (AID 493009;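 active = mean duplicate potentiation above the buffer control mean plus 5 SD of buffer wells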;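 note: assay conditions were tuned for KCNQ1 rather than KCNQ2 modulators; signal is max minus min fluorescence divided by baseline after thallium stimulus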)", "details": "FluxOR thallium flux fluorescence, at 10 µM; active compounds read high, scaled: buffer 0, activator control 100"}
{"smiles": "CC1(c2ccc(OC(F)F)cc2)NC(=O)N(CC(=O)Nc2ccc(OC(F)F)cc2)C1=O", "note": "(stereo not given)", "outcome": "inactive"}
{"smiles": "COc1ccccc1C(=O)NNC(=O)C(=O)NC(C)(C)C", "potentiation": "246% (active)"}
{"smiles": "COc1ccc(C2c3ccc4ccccc4c3Oc3ncn(CCCO)c(=N)c32)cc1", "note": "(stereo not given)", "outcome": "inactive"}
{"smiles": "O=C(CSc1ncnc2c1cnn2-c1ccc(F)cc1)NC1CCCC1", "outcome": "inactive"}
{"smiles": "Cc1cc(/C=C2\\SC(=Nc3ccc(F)cc3)NC2=O)c(C)n1-c1ccc(S(N)(=O)=O)cc1", "outcome": "inactive"}
{"smiles": "CC(C)Cc1c2c([nH]c(=S)c1C#N)CCCC2", "potentiation": "143% (active)"}
{"smiles": "COc1ccccc1NC(=O)C(=O)NNC(=O)COc1ccc2ccccc2c1", "potentiation": "555% (active)"}
{"smiles": "COc1ccccc1OCCc1nnc(N)s1", "outcome": "inactive"}
{"smiles": "COc1ccc(-n2nc3c(c2NC(=O)c2ccc4c(c2)OCO4)CS(=O)(=O)C3)cc1", "potentiation": "206% (active)"}
{"smiles": "CC(=O)c1c(-c2ccccc2)c2cc([N+](=O)[O-])ccc2[nH]c1=O", "outcome": "inactive"}
{"smiles": "Cc1onc(-c2ccccc2)c1C(=O)NC(=S)Nc1sc2c(c1C#N)CCC(C)C2", "note": "(stereo not given)", "potentiation": "142% (active)"}
{"smiles": "CN(C)CC(CCCCC(CN(C)C)C(=O)c1ccccc1)C(=O)c1ccccc1", "note": "(stereo not given)", "outcome": "inactive"}
{"smiles": "C=CCn1c(N)c(C(=O)Nc2ccc(C)cc2)sc1=S", "outcome": "inactive"}
{"smiles": "Cc1ccccc1C(=O)Nc1nc(=S)ss1", "potentiation": "267% (active)"}
{"smiles": "O=S(=O)(/C=C/c1ccccc1)n1cnc2ccccc21", "outcome": "inactive"}
{"smiles": "O=C(NC(=S)Nc1ccccc1)c1ccc(Br)o1", "potentiation": "158% (active)"}
{"smiles": "N#CC(c1cccc(Cl)c1)c1ccc2c(C(F)(F)F)cc(C(F)(F)F)nc2n1", "note": "(stereo not given)", "potentiation": "298% (active)"}
{"smiles": "CCn1c(O)c(N=NC2=NC(=O)CS2)c2ccccc21", "potentiation": "145% (active)"}
{"smiles": "COc1ccc(Cl)cc1NC(=O)/C=C\\C(=O)O", "outcome": "inactive"}
{"smiles": "Cc1cc(/C=N/NC(=O)CC#N)c(C)n1-c1ccc([N+](=O)[O-])cc1", "outcome": "inactive"}
{"smiles": "CCOc1ccc(/C=C2/SC(=O)NC2=S)cc1", "potentiation": "379% (active)"}
{"smiles": "CC(Oc1ccc(Br)cc1)C(=O)N1CCC(C(N)=O)CC1", "note": "(stereo not given)", "outcome": "inactive"}
{"smiles": "CC(C)c1ccc(/C=C2\\SC(N3CCOCC3)=NC2=O)cc1", "potentiation": "146% (active)"}
{"smiles": "O=C(Nc1nnc(-c2ccc3c(c2)CCCC3)o1)c1ccccc1Cl", "potentiation": "267% (active)"}
{"smiles": "O=C(NC(=S)Nc1ccccc1N1CCCC1)c1ccc([N+](=O)[O-])cc1", "potentiation": "218% (active)"}
{"smiles": "Cc1ccc(-c2nc3c(Cl)cc(Cl)cc3c(=O)n2O)cc1", "potentiation": "820% (active)"}
{"smiles": "CCSc1nnc(NC(=O)C2C3C=CC(C3)C2C(=O)O)s1", "note": "(stereo not given)", "outcome": "inactive"}
{"smiles": "COC(=O)c1sc(-c2ccc(C(C)(C)C)cc2)cc1NC(=O)/C=C/C(=O)O", "potentiation": "320% (active)"}
{"smiles": "COc1cccc(C(=O)NNC(=O)C(=O)Nc2ccc(OC)cc2OC)c1", "potentiation": "202% (active)"}
{"smiles": "CCN(CC)c1ccc(NC(=S)NC(=O)c2ccco2)cc1", "potentiation": "322% (active)"}
{"smiles": "Nc1nc(C23CC4CC(CC(C4)C2)C3)cs1", "potentiation": "168% (active)"}
{"smiles": "CC(=O)NC(C1C(=O)CC(C)(C)CC1=O)(C(F)(F)F)C(F)(F)F", "outcome": "inactive"}
{"smiles": "CCC(C)[C@H](N)c1nnc(SCC(=O)Nc2cccc(Cl)c2)o1", "note": "(stereo not given in full)", "potentiation": "162% (active)"}
{"smiles": "Cc1ccc(-c2cc(C(=O)NCc3ccccn3)c3ccccc3n2)cc1C", "outcome": "inactive"}
{"smiles": "O=C1CCC(C(=O)N2CCSCC2)CN1Cc1cccc(C(F)(F)F)c1", "note": "(stereo not given)", "outcome": "inactive"}
{"smiles": "CCCCCCCCCCCCC/C=C/[C@@H](O)[C@@H](N)CO", "potentiation": "414% (active)"}
{"smiles": "COn1c(SCc2ccc(C)cc2C)nc2ccccc2c1=O", "outcome": "inactive"}
{"smiles": "c1ccc2[nH]c(-c3ccc4c(c3)OCO4)nc2c1", "outcome": "inactive"}
{"smiles": "Cc1cccc(NC(=S)NC(=O)c2ccc(Br)o2)c1C", "outcome": "inactive"}
{"smiles": "Cc1cc(Cl)ccc1OCC(=O)NNC(=O)C1CCCO1", "note": "(stereo not given)", "outcome": "inactive"}
{"molecular_target": "Potassium voltage-gated channel subfamily KQT member 1 (Homo sapiens) (UniProt P51787)", "sequence (P51787 whole entry, looked up)": "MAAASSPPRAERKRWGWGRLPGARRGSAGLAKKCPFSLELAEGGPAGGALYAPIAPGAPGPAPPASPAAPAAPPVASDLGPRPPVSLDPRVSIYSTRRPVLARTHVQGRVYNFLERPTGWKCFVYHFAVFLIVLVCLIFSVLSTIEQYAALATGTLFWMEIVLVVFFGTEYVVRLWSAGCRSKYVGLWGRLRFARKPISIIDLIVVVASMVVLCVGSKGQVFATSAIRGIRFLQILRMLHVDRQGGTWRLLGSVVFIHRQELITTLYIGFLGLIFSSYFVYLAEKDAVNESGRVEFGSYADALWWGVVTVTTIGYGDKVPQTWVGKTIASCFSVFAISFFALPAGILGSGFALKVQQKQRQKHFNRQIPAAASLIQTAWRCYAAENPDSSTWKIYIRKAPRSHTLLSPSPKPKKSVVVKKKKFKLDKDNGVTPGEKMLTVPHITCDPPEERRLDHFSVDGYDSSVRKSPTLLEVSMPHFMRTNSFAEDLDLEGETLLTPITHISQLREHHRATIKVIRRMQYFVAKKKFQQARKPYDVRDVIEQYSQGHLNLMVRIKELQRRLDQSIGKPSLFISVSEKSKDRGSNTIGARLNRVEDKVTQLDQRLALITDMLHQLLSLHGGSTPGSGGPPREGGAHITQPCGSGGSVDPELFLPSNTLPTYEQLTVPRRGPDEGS", "experiment": "KCNQ1 channel current potentiators, confirmation, orthogonal assay for KCNQ1 potentiator project, IonWorks patch clamp, KCNQ1-CHO cells (AID 493184);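 for current potentiation: percent change of the same well's current before compound addition so 0% = no change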", "details": "automated patch clamp current, at 10 µM; active compounds read high", "method_in_brief": "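Probe or stimulus: depolarizing pulse to +40 mV from -90 mV; Material: CHO cells carrying KCNQ1; Compound: one dose, 10 µM final; Signal: automated voltage clamp, amphotericin B perforated patch; Read-out basis: percent current increase versus pre-compound level; Buffer or medium: pH 7.4 external bath; Replication: duplicates.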"}
{"smiles": "CC1(c2ccc(OC(F)F)cc2)NC(=O)N(CC(=O)Nc2ccc(OC(F)F)cc2)C1=O", "note": "(stereo not given)", "outcome": "inactive"}
{"smiles": "COc1ccccc1C(=O)NNC(=O)C(=O)NC(C)(C)C", "outcome": "inactive"}
{"smiles": "COc1ccc(C2c3ccc4ccccc4c3Oc3ncn(CCCO)c(=N)c32)cc1", "note": "(stereo not given)", "outcome": "inactive"}
{"smiles": "O=C(CSc1ncnc2c1cnn2-c1ccc(F)cc1)NC1CCCC1", "outcome": "inactive"}
{"smiles": "Cc1cc(/C=C2\\SC(=Nc3ccc(F)cc3)NC2=O)c(C)n1-c1ccc(S(N)(=O)=O)cc1", "outcome": "inactive"}
{"smiles": "CC(C)Cc1c2c([nH]c(=S)c1C#N)CCCC2", "outcome": "inactive"}
{"smiles": "COc1ccccc1NC(=O)C(=O)NNC(=O)COc1ccc2ccccc2c1", "outcome": "inactive"}
{"smiles": "COc1ccccc1OCCc1nnc(N)s1", "outcome": "inactive"}
{"smiles": "COc1ccc(-n2nc3c(c2NC(=O)c2ccc4c(c2)OCO4)CS(=O)(=O)C3)cc1", "outcome": "inactive"}
{"smiles": "CC(=O)c1c(-c2ccccc2)c2cc([N+](=O)[O-])ccc2[nH]c1=O", "outcome": "inactive"}
{"smiles": "Cc1onc(-c2ccccc2)c1C(=O)NC(=S)Nc1sc2c(c1C#N)CCC(C)C2", "note": "(stereo not given)", "outcome": "inactive"}
{"smiles": "CN(C)CC(CCCCC(CN(C)C)C(=O)c1ccccc1)C(=O)c1ccccc1", "note": "(stereo not given)", "outcome": "inactive"}
{"smiles": "C=CCn1c(N)c(C(=O)Nc2ccc(C)cc2)sc1=S", "outcome": "inactive"}
{"smiles": "Cc1ccccc1C(=O)Nc1nc(=S)ss1", "outcome": "inactive"}
{"smiles": "O=S(=O)(/C=C/c1ccccc1)n1cnc2ccccc21", "outcome": "inactive"}
{"smiles": "O=C(NC(=S)Nc1ccccc1)c1ccc(Br)o1", "outcome": "inactive"}
{"smiles": "N#CC(c1cccc(Cl)c1)c1ccc2c(C(F)(F)F)cc(C(F)(F)F)nc2n1", "note": "(stereo not given)", "outcome": "inactive"}
{"smiles": "CCn1c(O)c(N=NC2=NC(=O)CS2)c2ccccc21", "outcome": "inactive"}
{"smiles": "COc1ccc(Cl)cc1NC(=O)/C=C\\C(=O)O", "outcome": "inactive"}
{"smiles": "Cc1cc(/C=N/NC(=O)CC#N)c(C)n1-c1ccc([N+](=O)[O-])cc1", "outcome": "inactive"}
{"smiles": "CCOc1ccc(/C=C2/SC(=O)NC2=S)cc1", "outcome": "inactive"}
{"smiles": "CC(Oc1ccc(Br)cc1)C(=O)N1CCC(C(N)=O)CC1", "note": "(stereo not given)", "outcome": "inactive"}
{"smiles": "CC(C)c1ccc(/C=C2\\SC(N3CCOCC3)=NC2=O)cc1", "outcome": "inactive"}
{"smiles": "O=C(Nc1nnc(-c2ccc3c(c2)CCCC3)o1)c1ccccc1Cl", "outcome": "inactive"}
{"smiles": "O=C(NC(=S)Nc1ccccc1N1CCCC1)c1ccc([N+](=O)[O-])cc1", "outcome": "inactive"}
{"smiles": "Cc1ccc(-c2nc3c(Cl)cc(Cl)cc3c(=O)n2O)cc1", "outcome": "inactive"}
{"smiles": "CCSc1nnc(NC(=O)C2C3C=CC(C3)C2C(=O)O)s1", "note": "(stereo not given)", "outcome": "inactive"}
{"smiles": "COC(=O)c1sc(-c2ccc(C(C)(C)C)cc2)cc1NC(=O)/C=C/C(=O)O", "current potentiation": "20.6% (active)"}
{"smiles": "COc1cccc(C(=O)NNC(=O)C(=O)Nc2ccc(OC)cc2OC)c1", "outcome": "inactive"}
{"smiles": "CCN(CC)c1ccc(NC(=S)NC(=O)c2ccco2)cc1", "outcome": "inactive"}
{"smiles": "Nc1nc(C23CC4CC(CC(C4)C2)C3)cs1", "outcome": "inactive"}
{"smiles": "CC(=O)NC(C1C(=O)CC(C)(C)CC1=O)(C(F)(F)F)C(F)(F)F", "outcome": "inactive"}
{"smiles": "CCC(C)[C@H](N)c1nnc(SCC(=O)Nc2cccc(Cl)c2)o1", "note": "(stereo not given in full)", "outcome": "inactive"}
{"smiles": "Cc1ccc(-c2cc(C(=O)NCc3ccccn3)c3ccccc3n2)cc1C", "outcome": "inactive"}
{"smiles": "O=C1CCC(C(=O)N2CCSCC2)CN1Cc1cccc(C(F)(F)F)c1", "note": "(stereo not given)", "outcome": "inactive"}
{"smiles": "CCCCCCCCCCCCC/C=C/[C@@H](O)[C@@H](N)CO", "outcome": "inactive"}
{"smiles": "COn1c(SCc2ccc(C)cc2C)nc2ccccc2c1=O", "outcome": "inactive"}
{"smiles": "c1ccc2[nH]c(-c3ccc4c(c3)OCO4)nc2c1", "outcome": "inactive"}
{"smiles": "Cc1cccc(NC(=S)NC(=O)c2ccc(Br)o2)c1C", "outcome": "inactive"}
{"smiles": "Cc1cc(Cl)ccc1OCC(=O)NNC(=O)C1CCCO1", "note": "(stereo not given)", "outcome": "inactive"}
